Data on 97 compounds can be found in ChEMBL document CHEMBL4513216, “Probing the Open Global Health Chemical Diversity Library for Multistage-Active Starting Points for Next-Generation Antimalarials” (ACS Infect Dis, 2020).

Molecules are shown by their SMILES.

The series in a line: Toxicity liver stage against HepG2, at 10uM. In kind it is cell-based. Also noted: test concentration 10 uM, cell line HepG2-A16-CD81EGFP. Particulars: human, HepG2-A16-CD81EGFP cells; read-out: INHIBITION
An outline of the steps: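 Uninfected HepG2-A16-CD81EGFP cells, 3 × 10^3 per well, 1536-well, plated on prespotted compound at 10 μM final, parasite-free screening media added to match infected plates; puromycin 10 μM positive, DMSO 0.5% negative; run in parallel with 48 h PbLuc assay at 37 °C, 5% CO2; viability by CellTiter-Glo luminescence, normalized to controls.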
For the compound `Cc1c(C)n2c(SCC(=O)N3CCCC3)nnc2[nH]c1=O`, the cytotoxicity at 10 µM was 2.4%.

For `CN1C[C@@H](NC(=O)CC(C)(C)C)C[C@H]1c1nc(-c2cnccn2)no1`, the cytotoxicity at 10 µM came to 3.08%.

Turning to `O=C(NCCN1CCCCC1)C(c1ccccc1)N1CCCC1` (configuration not stated), the cytotoxicity at 10 µM was -1.46%. Take `CN(Cc1ccccc1)C(=O)Cn1nc(N2CCSCC2)ccc1=O`: the cytotoxicity at 10 µM is 0.585%. For `CC(C)n1ccc2cc(C(=O)Nc3nc[nH]n3)ccc21` the value was 4.06%; for `O=C(O)c1ccc(N2CCC(Cc3ccccc3)CC2)nn1`, -6.14%.

For the compound `CC(=O)NCC(Cc1cccc(F)c1)n1cccc1` (configuration not stated), the cytotoxicity at 10 µM is -5.36%. As to `Cn1nnn(-c2ccc(NS(=O)(=O)c3ccc(F)c(Cl)c3)cc2)c1=O`, the cytotoxicity at 10 µM was -4.57%.

As to `COCC(C)NC(=O)c1nnn(-c2ccc(OC)cc2)n1` (configuration not stated), the cytotoxicity at 10 µM was 1.87%. Then `O=C(c1nnn(-c2ccc(F)cc2)n1)N1CCC(O)CC1`, with 5.86%; and `Nc1cccnc1N1CCC(C(F)(F)F)CC1`, with 8.19%. Then `Cc1nc(N2CCCC2)nc2c1CCN(C(=O)N1CCCC1)CC2`, with 1.82%.

On to `CCC(CC)NC(=O)c1ccc2c(c1)C(c1nc[nH]n1)CN2S(C)(=O)=O` (configuration not stated), for which the cytotoxicity at 10 µM is -138%. As for `COc1cccc(N2CC3(CCN(c4cnccn4)C3)CC2=O)c1` (configuration not stated), the cytotoxicity at 10 µM came out at 0.0227%. For `CN(C)C(=O)c1ccn(-c2ccc3ccccn23)n1` the value was 6.98%; for `COCC1c2nnn(CC3CC3)c2CCN1C(=O)C1CCOCC1` (configuration not stated), -136%. Then `C1CC(CN2C[C@@H]3C[C@@H](c4nnc(C5CC5)o4)O[C@@H]3C2)C1`, with 14.9%. Then `COCC(=O)N1CCC2(COCc3cnc(-c4ccccc4)nc32)C1` (configuration not stated), with 2.65%; and `CCCNC(=O)c1nc2c(o1)CN(C(=O)CN(C)C)C2`, with 0.0773%; and `O=C(c1cccs1)N1CCN(CC2CC2)c2ncccc2C1`, with 0.835%. Take `CCOc1cccc(CNc2ccccc2Cl)c1O`: the cytotoxicity at 10 µM was -2.52%. Then `O=C(O)c1nnn(-c2ccc(OC(F)(F)F)cc2)c1-c1ccncc1`, with -5.85%. Take `COc1cccc2c1ccn2CCC(=O)N1CCCC(C(=O)O)C1` (configuration not stated): the cytotoxicity at 10 µM stood at 2.11%. As to `CNc1nc2c(s1)C(c1cccc(F)c1F)CC(=O)N2` (configuration not stated), the cytotoxicity at 10 µM is -2.15%. For `Cc1cc(C(F)(F)F)nn1CC(C)C(=O)Nc1ccccn1` (configuration not stated) the value was 9.84%. For `CCn1nc(C)c2c1cnn2CCNS(=O)(=O)c1ccccc1` the value was 6.28%; for `CCc1nnc(SCc2nonc2C)n1C`, -1.04%. For `Nc1nccnc1C1CN(Cc2ccc(OCC(=O)O)cc2)CCO1` (configuration not stated) the value was -2.11%; for `CCc1nccn1-c1cncc(C2CCN(C(=O)COC)CC2)n1`, -37.3%.

Take `O=C(O)C1(Cc2cccc(-c3ccc(F)cc3)c2)CCOCC1`: the cytotoxicity at 10 µM was -24.1%.

In the case of `CCN(CC(=O)Nc1cc(C(C)(C)C)no1)Cc1ccc(Cl)s1`, the cytotoxicity at 10 µM was 6.13%. Consider `CC(C)N1C(=O)CN(CCCO)CC1(C)C`, for which the cytotoxicity at 10 µM stood at 2.04%. For `CN(CC(N)=O)Cc1c(Cl)ccc2cccnc12` the value was 4.53%. As to `Cc1nnc(NCc2ccc(N3CCC(CO)CC3)cc2)c(C#N)c1C`, the cytotoxicity at 10 µM is -2.83%. Then `O=C(CN1CCS(=O)(=O)CC1)NC1CCOc2ccccc21` (configuration not stated), with 5.44%. For `O=C(CCn1ccc2ccccc21)N1CCC(Nc2cccnc2)CC1` the value was 9.08%.

On to `Cn1c(C2CC2)nc2cc(NC(=O)C3CC=CC3)ccc21`, for which the cytotoxicity at 10 µM amounted to 2.8%. For `Cc1csc(CCCNC(=O)NC2CC(=O)N(C(C)(C)C)C2)n1` (configuration not stated) the value was -8.88%; for `CCC(C)(NCC(=O)OC)c1nccs1` (configuration not stated), -12.7%.

Consider `COc1cc(C(=O)N2CCC(Nc3cccnc3)CC2)ccc1C`, for which the cytotoxicity at 10 µM is -134%. Then `Cc1nc(CNC(=O)NCc2ccc(OCC3CC3)nc2)cs1`, with 5.07%. For `COCCN1C(=O)CC(N2CCN(c3ccccc3)CC2)C1=O` (configuration not stated) the value was 1.22%; for `COc1cccc2[nH]cc(CCNC(=O)N3CCC[C@H]3CO)c12`, -12.6%; for `NC(=O)C1CN(c2ccc3c(Cl)ccnc3c2F)CCO1` (configuration not stated), 3.06%. Consider `COc1ccccc1CCNC(=O)NC(C)COCC(F)(F)F` (configuration not stated), for which the cytotoxicity at 10 µM came out at 8.91%. Then `N#Cc1ccc(NCCc2n[nH]c(=O)[nH]2)cc1Cl`, with 26.5%. For `Cc1cc(=O)n(C)cc1NC(=O)Cc1cccc(Cl)c1` the value was -12.8%; for `CCOc1cccnc1C(=O)N1CC=C(c2ccc(O)cc2)CC1`, -1.66%; for `Cc1cccc(-c2c[nH]c(C3CCCN3C(=O)Cn3cc(C)cn3)n2)c1` (configuration not stated), 4.56%. Then `CS(=O)(=O)CCCN(CCc1cccc(F)c1)C1CC1`, with -18.3%; and `CCCc1nccn1CCn1cnc2ccsc2c1=O`, with 0.0394%.

With `CNS(=O)(=O)c1csc(C(=O)NCc2sccc2C)c1`, the cytotoxicity at 10 µM was found to be 4.63%. For `O=C(Nc1ccccc1OC(F)(F)F)C1CCS(=O)(=O)C1` (configuration not stated) the value was 10.8%; for `COCC1CN(C(=O)Nc2cc(C(F)(F)F)ccc2F)CCO1` (configuration not stated), 4.24%; for `COc1cc(F)c(S(=O)(=O)N2CCN(C)Cc3ccccc32)cc1OC`, 3.84%. Then `Cc1ccc(C(CNCC2CC2)N2CCOCC2)s1` (configuration not stated), with -13.7%. As to `c1ccc(OCCN2CCCC(c3noc(C4CC4)n3)C2)cc1` (configuration not stated), the cytotoxicity at 10 µM came out at 2.58%. Then `O=C(NCc1ccoc1)NC1CCCN(c2ncccn2)C1` (configuration not stated), with -1.27%; and `CN(Cc1cnn(C)c1)C(=O)NC1CCS(=O)(=O)C1` (configuration not stated), with -14.4%; and `Cc1nc(C)n(C2CCCN(C(=O)Cc3cccnc3)C2)n1` (configuration not stated), with -2.15%. Then `CCN1CCNC(=O)C12CCN(C(=O)Cc1ccsc1)CC2`, with -3.31%; and `Cc1cc(C)n(CC(C)NC(=O)C2(c3ccccc3F)CC2)n1` (configuration not stated), with -0.844%. With `COc1cccc2c1OCC(C(=O)N1CCN(CCS(C)(=O)=O)CC1)C2` (configuration not stated), the cytotoxicity at 10 µM was 1.28%. Then `CC1CCN(CC(=O)N(C)CCc2noc(C3CC3)n2)C1=O` (configuration not stated), with -133%; and `Cc1cc(C)c(C(=O)NC(CN2CCCC2)c2ccccc2)c(=O)[nH]1` (configuration not stated), with -2.57%. As for `Fc1cc(Cl)cnc1N1CCCC(c2nccn2Cc2ccccn2)C1` (configuration not stated), the cytotoxicity at 10 µM was -3.54%. `CC(=O)N1CCCC(C(=O)NCCc2csc(-c3ccncc3)n2)C1` (configuration not stated): the cytotoxicity at 10 µM was 5.12%.

For the compound `CCCn1cnnc1CNC(=O)CC1C(=O)NCCN1CC=C(C)C` (configuration not stated), the cytotoxicity at 10 µM turned out to be 6.64%. Then `Cc1cc(-c2cccc(-c3ccn(CCCO)n3)c2)nc(N(C)C)n1`, with -5.42%; and `O[C@H]1CN(c2nc(-c3ccccc3)no2)C[C@@H]1N1CCOCC1`, with -20.8%; and `CN1C(=O)C2(CCN(c3nccc4occc34)CC2)c2ccccc21`, with 1.16%.

Regarding `CCN(Cc1cnn(C)c1)C[C@H]1CC[C@@H](Cc2ccc(OC)nc2)O1`, the cytotoxicity at 10 µM turned out to be 1.94%.

On to `CCCn1ncnc1C(C)NC(=O)CC1CCN(C(C)C)CC1` (configuration not stated), for which the cytotoxicity at 10 µM was -150%. Turning to `O=C(NCc1cc(O)ncn1)C1CCOc2ccccc2C1` (configuration not stated), the cytotoxicity at 10 µM is -6.01%. Then `CNC(=O)c1ccc(OC2CCN(S(C)(=O)=O)CC2)c(Cl)c1`, with 1.49%. Consider `CC(=O)N1CCC(c2cc(C(F)(F)F)n3ccnc3n2)CC1`, for which the cytotoxicity at 10 µM was 1.56%. With `O=C1CN(c2ccc(CNC(=O)NCc3ccoc3)cc2)CCN1`, the cytotoxicity at 10 µM was -1.28%. For `Cc1cnn(C2CCCN(C(=O)c3ccc(NC4CC4)nc3)C2)c1` (configuration not stated) the value was -19.6%; for `CC(C(=O)NCCCN1CCOCC1)n1cncn1` (configuration not stated), 1.4%; for `COc1ccc(NC(=O)CCn2nc(-c3cccs3)oc2=O)cc1OC`, -9.37%. For `CCCNC(=O)CN1CCC(NC(=O)c2cc(CC)ccc2O)CC1` the value was 1.93%.

Take `CCN(CC)C(=O)Cn1ccc2cc(NC(=O)NC3CC3)ccc21`: the cytotoxicity at 10 µM is -9.01%.

On to `CCc1n[nH]c(C2CN(C(=O)CCn3ccccc3=O)CCO2)n1` (configuration not stated), for which the cytotoxicity at 10 µM is 0.00528%. For `CN(C)c1ccc(CNC(=O)NCCc2ccccn2)cn1` the value was -4.66%. Then `Cc1csc(N2CCN(C(=O)CCn3cncn3)CC2)n1`, with -5.97%. As to `CN(Cc1cnn(C)c1)C(=O)NCc1nnc2n1CCC2`, the cytotoxicity at 10 µM was -4.1%. For `CC(NC(=O)N(C)Cc1ccc(Cl)s1)c1ccccn1` (configuration not stated) the value was 0.313%.

Consider `O=C(c1cccn2ccnc12)N1CCCN(c2cccnn2)CC1`, for which the cytotoxicity at 10 µM amounted to 1.68%. Then `Cc1ccc(CN2C[C@H](N3CCOCC3)[C@@H]3OCCC[C@@H]32)o1`, with -125%. For `O=C(NC1CC1)[C@H]1CN(Cc2ccc3c(c2)OCO3)C[C@H]2OCC[C@@H]12` the value was 3.56%; for `C[C@H]1C(=O)NC[C@H]2CN(CCc3ccccc3)C[C@H]21`, 2.64%; for `O=C1[C@H]2CN(Cc3ccco3)C[C@H]2CN1c1cncnc1`, -3.64%. As to `c1ccc(CO[C@@H]2C[C@H]3CN(c4ncccn4)CCN3C2)cc1`, the cytotoxicity at 10 µM was 0.472%. As to `COCC(=O)NC[C@]12COC[C@H]1CN(c1ncc(F)cn1)C2`, the cytotoxicity at 10 µM was -143%. With `O=c1c2c[nH]c(N3CCCCC3)nc-2cn1-c1ccc2c(c1)OCO2`, the cytotoxicity at 10 µM stood at 15%. `Cc1nc(C)c(CC(=O)N2C[C@H]3CC[C@@H](C2)N(CC2CC2)C3)s1`: the cytotoxicity at 10 µM is -1.59%. Take `O=C(c1c[nH]c(=O)c(Cl)c1)N1C[C@H]2CC[C@@H](C1)N(Cc1ccccc1)C2`: the cytotoxicity at 10 µM is -14.5%.
